ChEMBL document CHEMBL2429803, “Animal toxicity of hairpin pyrrole-imidazole polyamides varies with the turn unit” (J Med Chem, 2013)

Assays:
Mus musculus [1] = experiment: Toxicity in C57BL/6J mouse assessed as morbidity at 1 mg/kg, sc administered every 3 days for a cycle of 3 injections; format: organism-based; parameters: dose 1 mg/kg, route subcutaneous; conditions: in vivo, 72 h
How it was run: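 Male C57BL/6J mice, 3 per group, given 1 mg/kg sc every 3 days. Weight recorded on injection days. Watched for signs of duress. Humane end point was visible duress or weight loss over 15% of starting body weight.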

Mus musculus [2] = experiment: Toxicity in C57BL/6J mouse assessed as epithelial necrosis and apoptosis in kidney at 1 mg/kg, sc administered every 3 days for a cycle of 3 injections measured 2 days post last injection; format: organism-based; parameters: dose 1 mg/kg, route subcutaneous; conditions: in vivo, 48 h
How it was run: (§1)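 Male C57BL/6J mice, 8 weeks old, given 1 mg/kg sc every 3 days for three injections and sacrificed 2 days after the last one. Two mice per group fixed in 10% formalin. A veterinary pathologist, blinded, examined cecum, duodenum, heart, ileum, kidney, liver, lung, pancreas, spleen and stomach. Lesions graded mild, moderate or severe.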

Mus musculus [3] = experiment: Acute toxicity in C57BL/6J mouse assessed as lesions in pancreas at 1 to 10 mg/kg, sc after 9 days; format: organism-based; parameters: dose 1-10 mg/kg, route subcutaneous; conditions: in vivo, 216 h
How it was run: (§2)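 Male C57BL/6J mice, 8 weeks old, received a single sc dose (1, 3 or 10 mg/kg in 25% DMSO/saline, n = 4 per group) and were sacrificed after 9 days. Two representative animals per group were fixed in 10% formalin. Cecum, duodenum, heart, ileum, kidney, liver, lung, pancreas, spleen and stomach were examined blind by a veterinary pathologist and lesions graded mild, moderate or severe.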

Mus musculus [4] = experiment: Acute toxicity in C57BL/6J mouse assessed as lesions in GI tract at 1 to 10 mg/kg, sc after 9 days; format: organism-based, Gastrointestinal tract; parameters: dose 1-10 mg/kg, route subcutaneous; conditions: in vivo, 216 h; how it was run: as §2
Mus musculus [5] = experiment: Acute toxicity in C57BL/6J mouse assessed as weight loss at 10 mg/kg, sc after 9 days; format: organism-based; parameters: dose 10 mg/kg, route subcutaneous; conditions: in vivo, 216 h
How it was run: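 Male C57BL/6J mice, 8 weeks old, were acclimated 3 days and then given a single sc injection of 1, 3 or 10 mg/kg in 25% DMSO/saline vehicle (up to 200 μL), n = 4 per group. Weight, behaviour and appearance were monitored daily for 9 days before sacrifice. The humane end point was visible duress or weight loss over 15% of the original.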

Mus musculus [6] = experiment: Acute toxicity in C57BL/6J mouse assessed as lesions in stomach at 1 to 10 mg/kg, sc after 9 days; format: organism-based; parameters: dose 1-10 mg/kg, route subcutaneous; conditions: in vivo, 216 h; how it was run: as §2
Mus musculus [7] = experiment: Toxicity in C57BL/6J mouse assessed as mild multifocal hepatocellular necrosis and apoptosis in liver at 1 mg/kg, sc administered every 3 days for a cycle of 3 injections measured 2 days post last injection; format: organism-based; parameters: dose 1 mg/kg, route subcutaneous; conditions: in vivo, 48 h; how it was run: as §1
Mus musculus [8] = experiment: Toxicity in C57BL/6J mouse assessed as karyomegaly in kidney at 1 mg/kg, sc administered every 3 days for a cycle of 3 injections measured 2 days post last injection; format: organism-based; parameters: dose 1 mg/kg, route subcutaneous; conditions: in vivo, 48 h; how it was run: as §1
[9] = Metabolic stability in human liver microsomes after 1 hr by LC/MS/MS analysis in presence of NADPH; format: ADME, Microsome; conditions: read-out: Stability
How it was run: (§3)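 Compound incubated at 37 °C for 60 min with 1 mg/mL human or mouse liver microsomes in 100 mM KH2PO4, 3 mM MgCl2, pH 7.4, with 2 mM NADPH or without it. Stopped with ice-cold methanol, then precipitate removed. Analyzed by LC/MS/MS as % remaining versus time zero. Duplicates.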

Mus musculus [10] = experiment: Acute toxicity in C57BL/6J mouse assessed as milder tubular regeneration at 10 mg/kg, sc after 9 days; format: organism-based; parameters: dose 10 mg/kg, route subcutaneous; conditions: in vivo, 216 h; how it was run: as §2
Mus musculus [11] = experiment: Acute toxicity in C57BL/6J mouse assessed as diffuse hepatocellular necrosis and apoptosis at 3 to 10 mg/kg, sc after 9 days; format: organism-based; parameters: dose 3-10 mg/kg, route subcutaneous; conditions: in vivo, 216 h; how it was run: as §2
[12] = Metabolic stability in human liver microsomes after 1 hr by LC/MS/MS analysis; format: ADME, Microsome; conditions: read-out: Stability; how it was run: as §3
Mus musculus [13] = experiment: Toxicity in C57BL/6J mouse assessed as weight loss at 1 mg/kg, sc administered every 3 days for a cycle of 3 injections; format: organism-based; parameters: dose 1 mg/kg, route subcutaneous; conditions: in vivo, 72 h
How it was run: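 8-week-old male C57BL/6J mice, acclimated 3 days, groups of three, dosed sc in 25% DMSO/saline vehicle once every 3 days, sacrificed 2 days after the last injection. Body weight recorded on injection days and at end point; humane end point set at visible duress or >15% loss of original body weight.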

[14] = Metabolic stability in mouse liver microsomes after 1 hr by LC/MS/MS analysis in presence of NADPH; format: ADME, Microsome; conditions: read-out: Stability; how it was run: as §3
Mus musculus [15] = experiment: Acute toxicity in C57BL/6J mouse assessed as lesions in heart at 1 to 10 mg/kg, sc after 9 days; format: organism-based; parameters: dose 1-10 mg/kg, route subcutaneous; conditions: in vivo, 216 h; how it was run: as §2
Mus musculus [16] = experiment: Toxicity in C57BL/6J mouse assessed as mild tubular attenuation in kidney at 1 mg/kg, sc administered every 3 days for a cycle of 3 injections measured 2 days post last injection; format: organism-based; parameters: dose 1 mg/kg, route subcutaneous; conditions: in vivo, 48 h; how it was run: as §1
Mus musculus [17] = experiment: Toxicity in C57BL/6J mouse assessed as weight loss at 10 mg/kg, sc; format: organism-based; parameters: dose 10 mg/kg, route subcutaneous; conditions: in vivo
How it was run: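 Single sc injection in 25% DMSO/saline to 8-week-old male C57BL/6J mice acclimated 3 days; groups of four receiving 1, 3 or 10 mg/kg. Weight monitored daily for 9 days, then sacrifice; euthanasia on visible duress or weight loss beyond 15% of original body weight.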

Mus musculus [18] = experiment: Acute toxicity in C57BL/6J mouse assessed as karyomegaly at 10 mg/kg, sc after 9 days; format: organism-based; parameters: dose 10 mg/kg, route subcutaneous; conditions: in vivo, 216 h; how it was run: as §2
[19] = Metabolic stability in mouse liver microsomes after 1 hr by LC/MS/MS analysis; format: ADME, Microsome; conditions: read-out: Stability; how it was run: as §3
Mus musculus [20] = experiment: Acute toxicity in C57BL/6J mouse assessed as hepatocellular necrosis and apoptosis at 3 mg/kg, sc after 9 days; format: organism-based; parameters: dose 3 mg/kg, route subcutaneous; conditions: in vivo, 216 h; how it was run: as §2
Mus musculus [21] = experiment: Acute toxicity in C57BL/6J mouse at 10 mg/kg, sc after 9 days; format: organism-based; parameters: dose 10 mg/kg, route subcutaneous; conditions: in vivo, 216 h
How it was run: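 Single sc injection in male 8-week-old C57BL/6J mice (1, 3 or 10 mg/kg in 25% DMSO/saline; n = 4 per group), followed for 9 days with daily weighing, then sacrifice. Toxicity was assessed by blinded histopathology of two mice per group and by blinded serum ALT, AST, total bilirubin, BUN and creatinine from retroorbital blood of all mice.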

Mus musculus [22] = experiment: Acute toxicity in C57BL/6J mouse assessed as lesions in lungs at 1 to 10 mg/kg, sc after 9 days; format: organism-based; parameters: dose 1-10 mg/kg, route subcutaneous; conditions: in vivo, 216 h; how it was run: as §2

## CN(CCCNC(=O)c1cccc(C(=O)O)c1)CCCNC(=O)c1cc(NC(=O)c2cc(NC(=O)c3cc(NC(=O)c4nc(NC(=O)[C@H](N)CCNC(=O)c5cc(NC(=O)c6cc(NC(=O)c7cc(NC(=O)c8nccn8C)cn7C)cn6C)cn5C)cn4C)cn3C)cn2C)cn1C
Mus musculus [1]
  Activity: Non-toxic
Mus musculus [2]
  Activity: Toxic
Mus musculus [3]
  Activity: Non-toxic
Mus musculus [4]
  Activity: Non-toxic
Mus musculus [5]
  Activity: Toxic
Mus musculus [6]
  Activity: Non-toxic
Mus musculus [7]
  Activity: Toxic
Mus musculus [8]
  Activity: Toxic
[9]
  remaining at 1 h: > 90%
Mus musculus [10]
  Activity: Toxic
Mus musculus [11]
  Activity: Toxic
[12]
  remaining at 1 h: > 90%
Mus musculus [13]
  Activity: Non-toxic
[14]
  remaining at 1 h: > 90%
Mus musculus [15]
  Activity: Non-toxic
Mus musculus [16]
  Activity: Toxic
Mus musculus [17]
  Activity: > 15%
Mus musculus [18]
  Activity: Toxic
[19]
  remaining at 1 h: > 90%
Mus musculus [20]
  Activity: Toxic
Mus musculus [21]
  Activity: Non-toxic
Mus musculus [22]
  Activity: Non-toxic
